Screening results from PubChem.
mIAP block: mouse IAP inhibition | AID 2806 | actives 0.2% (n = 330,000) | purified mouse IAP, CDP-Star luminescence, 30 min | inhibition, % at 10 µM;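 active means inhibition of at least 40% at 10 µM in the primary screen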;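 further: plate controls were DMSO with enzyme for no effect and no enzyme wells for full effect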
hIAP activ: human IAP activation | actives 0.16% (n = 330,000) | P09923 | purified human IAP, CDP-Star luminescence, 30 min; active compounds read high; 1 = vehicle-only enzyme, 0 = enzyme-free background | AID 2524 | activation factor at 10 µM;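 active means activation factor of the enzyme at least 2-fold when tested at 20 µM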
Target sequence (P09923 whole entry, looked up): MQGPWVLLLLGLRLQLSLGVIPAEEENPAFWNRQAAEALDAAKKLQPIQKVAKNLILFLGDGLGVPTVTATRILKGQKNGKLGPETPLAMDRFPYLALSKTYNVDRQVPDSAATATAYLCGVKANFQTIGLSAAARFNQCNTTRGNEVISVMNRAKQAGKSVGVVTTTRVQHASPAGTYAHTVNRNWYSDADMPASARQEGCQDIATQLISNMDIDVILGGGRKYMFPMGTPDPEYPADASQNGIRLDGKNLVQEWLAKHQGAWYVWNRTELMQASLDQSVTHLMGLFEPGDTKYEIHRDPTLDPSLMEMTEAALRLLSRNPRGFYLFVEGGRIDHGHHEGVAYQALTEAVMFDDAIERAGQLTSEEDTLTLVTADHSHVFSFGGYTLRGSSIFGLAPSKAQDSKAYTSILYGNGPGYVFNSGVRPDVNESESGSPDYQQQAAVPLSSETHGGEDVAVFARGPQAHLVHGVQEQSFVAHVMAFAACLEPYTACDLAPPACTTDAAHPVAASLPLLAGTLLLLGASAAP
hIAP block: blocks human intestinal alkaline phosphatase; P09923; AID 2544; actives 0.12% (n = 330,000); purified IAP, CDP-Star luminescence, 30 min; inhibition, % at 10 µM;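 active means inhibition reaching a set limit with compound at 10 µM in the primary screen, cut at about 35% in these data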;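 further: plate controls were DMSO wells with enzyme for no effect and no-enzyme buffer wells for full effect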
bIAP inhibitor: blocks bovine intestinal alkaline phosphatase activity; purified bovine IAP, CDP-star luminescence, 30 min; inhibition, % at 20 µM; 190,000 tested, under 10 active; AID 1019;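 active means over 50% inhibition of intestinal alkaline phosphatase at 20 µM in the single-dose screen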
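test system = bovine IAP enzyme | medium = DEA buffer 100 mM, pH 9.8, with MgCl2 1.0 mM, ZnCl2 0.02 mM | detection = luminescence | dosing = single compound dose of 20 µM, 2% DMSO final | incubation = 30 min reaction at room temperature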
bIAP act: intestinal alkaline phosphatase (bovine) activation; AID 1016; purified bovine IAP, CDP-star luminescence, 30 min; active compounds read high; fold of DMSO-control signal, blank-subtracted; activation factor at 20 µM; actives 0.17% (n = 200,000);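 active means activation factor of 2 or more at 20 µM, a signal rise over negative controls twice the positive control's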
mIAP activ: increases mouse intestinal alkaline phosphatase activity; actives 0.24% (n = 330,000); muIAP, CDP-Star luminescence, 30 min; active compounds read high; 1 = vehicle-only enzyme signal, 0 = enzyme-free wells; activation factor at 10 µM;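 active means activation factor of at least 2 at 20 µM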
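Assay system: mouse IAP enzyme / Compound: DMSO-dissolved test compounds / Timing: 30 min, room temperature / Measured by: luminescence from enzymatic CDP-Star hydrolysis / Control set: DMSO-only wells, enzyme-free buffer wells as negative control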
hIAP act conf: human IAP activation confirmation; shares compounds with hIAP activ; activation (%Activity, negative = activation), % at 8.3 µM; actives 10% (n = 880); purified IAP, CDP-Star luminescence, 30 min; active compounds read low;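 active means at least twofold enzyme activation in any of six single-dose repeats, which the averaged readout prints as negative percent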
* hit, by the source's call; · = not tested or not shown. This is a sample that favours compounds with a hit; in the whole collection about 0.72% have one here.

SMILES	mIAP block	hIAP activ	hIAP block	bIAP inhibitor	bIAP act	mIAP activ	hIAP act conf
O=c1cc(-c2ccc(O)cc2)oc2c(C3OCC(O)C(O)C3O)c(O)c(C3OC(CO)C(O)C(O)C3O)c(O)c12 (configuration not stated)	43*	1	-1	·	·	0.57	·
O=C(O)CCC(=O)Nc1ccccc1C(=O)NC1CCCCC1	0	2.1*	-110	11	0.9	1	-6
CCCN=C1N(C)C[C@@H]2[C@@H]3C(=O)N(Cc4ccccc4)C(=O)[C@@H]3[C@](CC)(C(=O)OC)N12	-10	·	·	·	·	1.1	·
COc1cc(OC)c(/C=N/NC(=O)Cn2nc([N+](=O)[O-])cc2C)c(OC)c1	-3	1.1	-6	·	·	1	·
CC1CCCC(C)N1C(=O)CSc1ncccn1 (configuration not stated)	-3	0.89	11	·	·	1	·
Cc1ccc(NC(=O)CCNS(=O)(=O)c2ccc3[nH]c(=O)oc3c2)cc1C	10	1.2	-23	·	·	0.9	·
c1ccc(-c2nc(NCCCN3CCOCC3)c3ccccc3n2)cc1	0	2*	-104	4	1	1	-9
CCOc1ccc(C2NC(=O)NC(C)=C2C(=O)OCc2ccccc2)cc1 (configuration not stated)	-2	0.98	2	·	·	1	·
O=C(NNC(=S)NC(=O)c1ccccc1[N+](=O)[O-])c1ccccc1O	27	2.4*	-135	-44	1.4	0.73	27
CN(C)c1ccc(NC(=O)Nc2csc3ccccc23)cc1	-36	2	-100	·	·	1.4	-84
CCOC(=O)CCCNC(=O)CSc1nc2ccc(OCC)cc2[nH]1	7	1.1	-12	-7	1.1	0.93	·
OC1CCC(NC(=S)Nc2ccc(SC(F)F)cc2)CC1 (configuration not stated)	-10	1.1	-7	13	0.9	1.1	·
CCOc1ccc(S(=O)(=O)NC(Cc2c[nH]c3ccccc23)C(=O)O)cc1 (configuration not stated)	-4	1.1	-5	·	·	1	·
Cc1cc2nc(C3CCN(Cc4nnnn4Cc4cccs4)CC3)[nH]c2cc1C	-15	0.63	37*	·	0.5	1.1	79
CCCNc1c(NS(=O)(=O)c2ccc(C)cc2C)c(=O)oc2ccccc12	-2	0.98	2	·	·	1	·
N#C/C(=N\Nc1ccc(S(=O)(=O)N2CCCCCC2)cc1)C(N)=S	15	0.63	37*	8	0.9	0.85	8
CC1CCCCC1NC(=O)COC(=O)c1ccccc1NC(=O)c1ccco1 (configuration not stated)	-2	0.18	82*	-12	1.1	1	3
COc1ccc(/C(O)=C/C(=O)C(=O)NNC(=O)c2ccccc2)cc1	11	2.2*	-117	·	·	0.89	-3
CS(=O)(=O)c1ccc(Cl)c(NC(=O)Cc2ccsc2)c1	-2	0.64	36*	·	·	1	5
O=C(CSc1ncn[nH]1)NNC(=O)c1ccccc1	8	2.2*	-123	·	·	0.92	-23
COC(=O)/C=c1/s/c(=C(/C#N)C(=O)N2CCCCC2)n(-c2ccccc2)c1=O	30	1	-1	30	0.7	0.7	·
C[C@@H]1CN([C@@H](C)CO)C(=O)Cc2cc(NC(=O)Nc3ccc(C(F)(F)F)cc3)ccc2O[C@@H]1CN(C)S(=O)(=O)c1ccc(Cl)cc1	-41	1.2	-17	·	·	1.4	·
COc1cc(OC)cc(C(=O)n2cnnc2N)c1	-6	1	-2	-9	1.1	1.1	·
CCOC(=O)c1csc(NC(=O)CC2CCCC2)n1	-2	1.2	-24	-21	1.2	1	·
CN(Cc1cnn(C)c1)C(=O)C1CCC(=O)N(Cc2cccc(F)c2)C1 (configuration not stated)	1	0.55	45*	·	·	0.99	-58
COc1ccc(-c2cc(=O)c3c(O)cc(O)cc3o2)cc1	3	0.88	12	·	·	0.97	·
